In all, about 200,000 compounds went through this assay and fewer than 10 were called active.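 The calls were made as follows: active = luciferase activation factor, scaled between plate controls, of at least 2 with compound at 10 µM; inactive = the rest.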 Not all results are given here.
target: Luciferin 4-monooxygenase (Photinus pyralis) (UniProt P08659); assay: FLuc activators, initial screening, artefact control for FLuc-dependent activation tests, biochemical, ATPlite luminescence (AID 1027); details: ATPlite luciferase biochemical, 10 min, at 10 µM, hits give high values, 0 = ATP-free wells, 1 = DMSO control
Sequence (P08659 whole entry, looked up): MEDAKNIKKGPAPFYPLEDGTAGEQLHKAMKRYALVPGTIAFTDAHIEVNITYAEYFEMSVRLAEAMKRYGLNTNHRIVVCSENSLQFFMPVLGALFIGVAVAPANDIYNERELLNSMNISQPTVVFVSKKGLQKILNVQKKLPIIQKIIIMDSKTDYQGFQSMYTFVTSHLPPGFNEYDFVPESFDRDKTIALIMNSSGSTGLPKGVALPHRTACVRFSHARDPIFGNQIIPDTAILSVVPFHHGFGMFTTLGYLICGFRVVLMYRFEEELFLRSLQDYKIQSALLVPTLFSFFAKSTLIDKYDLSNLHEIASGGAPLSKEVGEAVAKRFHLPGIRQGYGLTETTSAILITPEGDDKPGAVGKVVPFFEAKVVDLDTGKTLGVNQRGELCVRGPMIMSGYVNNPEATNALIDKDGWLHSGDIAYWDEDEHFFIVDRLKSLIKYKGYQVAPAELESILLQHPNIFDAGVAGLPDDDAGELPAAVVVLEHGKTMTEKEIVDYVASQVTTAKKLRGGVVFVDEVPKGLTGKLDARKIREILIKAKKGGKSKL
Procedure, shortened: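 System: Luciferase/luciferin detection reagent, cell-free biochemical luciferase assay | Medium: PBS buffer for ATP | Dosing: Test compounds dosed from 2 mM stocks in 100% DMSO | Timing: 10 min at ambient temperature | Signal: Luminescence measurement of luciferase light output | Evaluation: Luciferase activation, seen as luminescence increase over controls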

Activation factor, inactive:
CCO[C@H]1OC(C(=O)N2CCCCCCC2)=C[C@@H](c2ccc(C(F)(F)F)cc2)[C@@H]1CCCO 1.1, Cc1nn(Cc2ccc(F)cc2)c(C)c1NC(=O)c1cccnc1Cl 1.1, O=C(CCN1C(=O)c2ccccc2C1=O)C1=NN[C@@H]2C(=O)N(c3ccc(F)cc3)C(=O)[C@H]12 1, CCOc1ccc(-c2ccc(SCC(=O)N3CCOCC3)nn2)cc1 0.2, Cc1scc(C(=O)NNC(=S)NCC(C)C)c1C 1, CCCn1nc(C(=O)N2CCCc3ccccc32)c2ccccc2c1=O 1.1, Cc1ccc2cc(CCNC(=O)c3ccc4c(c3)OCO4)c(=O)[nH]c2c1 1.1, COc1ccc2oc(=O)c(C(=O)NCc3ccccn3)cc2c1 0.9, Cc1ccc2c(c1)C1CN(C)CCC1N2C(=O)c1ccccc1NS(=O)(=O)c1ccc(F)cc1C (stereo not given) 1.1, CCOc1ccc(CCNC(=O)C2=C(C)C(=O)OC23CCC(C)CC3)cc1OCC (stereo not given) 1.1, COc1ccc(NS(=O)(=O)c2ccc(O)c(C(=O)OCC(=O)NC3CCCCC3)c2)cc1 1.1, Cc1cccc(N=Nc2c(O)[nH]c3ccc(F)cc23)c1 0.9, NC1=NC(=O)C(Cc2cccc(Cl)c2)S1 (stereo not given) 1, CN(C)c1ccnc(Nc2ccc(F)cc2)c1C#N 1, COc1ccc(NC(=O)N2CCCC(c3nc(-c4ccc(F)cc4)no3)C2)cc1 (stereo not given) 1, CN1CCN(c2ccc(NC(=O)c3ccc4c(c3)[nH]c(=O)n4Cc3ccc(F)cc3)cc2)CC1 1, COc1ccc(NC(=O)CN2C(=O)C(c3ccccc3)=NC23CCCCCC3)cc1OC 1, CC(NC(=O)COC(=O)c1ccc(Cl)cc1O)c1ccc(F)cc1 (stereo not given) 1, CCOc1cccc(OCCCOc2cccc3cccnc23)c1 1, S=c1[nH]nc(NCCc2ccccc2)s1 0.9, COc1ccc(C(=O)N2CCC(C(=O)Nc3ccc(C)cc3)CC2)cc1 1, COc1cccc(/C=C2\SC(=N)N(c3ccc(F)cc3)C2=O)c1 1.1, O=[N+]([O-])/C(N=Nc1ccccc1)=N\Nc1ccccc1 1.1, COc1ccc(CC(=O)N[C@@H](CCSC)c2nc3ccccc3[nH]2)cc1 1.1, O=C(NCc1ccccn1)c1cc(Br)ccc1Cl 1, CC1CCN(c2ccc(C(=O)Nc3nnc(C4CC4)s3)cc2[N+](=O)[O-])CC1 1, Cc1cccc(N2C(=O)CC(SC(N)=Nc3ccccc3)C2=O)c1 (stereo not given) 1.1, COc1cc(/C=C/CO)cc(OC)c1O[C@@H]1O[C@H](CO)[C@@H](O)[C@H](O)[C@H]1O 1, Cc1ccc2[nH]cc(CCCN3C(=O)c4ccccc4C3=O)c2c1 1, COc1ccc(NC(=O)C(NC(C)=O)C(=O)NCc2ccccc2Cl)cc1 (stereo not given) 1, CC(OC(=O)CCc1nc(=O)c2ccccc2n1C)C(=O)NCc1ccc2c(c1)OCO2 (stereo not given) 1.1, CO/N=C(\N)c1ccc([N+](=O)[O-])cc1 1.1, Cc1ccc(CCCOC(=O)C[N+]2(C)CCCCC2)cc1 1, O=C(Cc1ccccc1)Nc1cccc(C(=O)N/N=C/c2ccco2)c1 0.9, Cc1ccc(CSc2nc3[nH]ncc3c(=O)[nH]2)cc1 0.6, COc1ccccc1NC(=O)C[n+]1ccccc1 1, COc1cc(C(=O)N2C(=O)c3cccc(N)c3C2=O)cc(OC)c1OC 1, CCOC(=O)C1CCCN(C(=O)c2cccc(S(=O)(=O)N3CCOCC3)c2)C1 (stereo not given) 1, COc1cccc(NC(=O)C(Sc2nc3ccccc3c(=O)n2CC(C)C)c2ccccc2)c1 (stereo not given) 1, Cc1cs/c(=N\N=C\c2ccc(O)cc2)n1Cc1ccco1 1

Reference: PubChem BioAssay AID1027 (Sanford-Burnham Center for Chemical Genomics, 2008)
